Measured values: ChEMBL document CHEMBL1124461, “Aromatic dienoyl tetramic acids. Novel antibacterial agents with activity against anaerobes and staphylococci” (J Med Chem, 1989)
Values after ≈ are worked out from the molar mass of the structure shown.

What was measured:
Bacteroides fragilis [1] = experiment: Minimum inhibitory concentration against Bacteroides fragilis ATCC 25285; format: functional
Procedure, shortened: (§1)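 Anaerobic MICs by 2-fold dilution in Wilkens-Chalgren broth, reported in micrograms/milliliter.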

Clostridium perfringens = experiment: Minimum inhibitory concentration against Clostridium perfringens ATCC 13124; format: functional
Procedure, shortened: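 Anaerobic MIC by 2-fold dilution in Wilkens-Chalgren broth; values in µg/mL.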

[2] = test system: Bacteroides thetaiotaomicron; experiment: Minimum inhibitory concentration against Bacteroides thetaiotaomicron ATCC 29741; format: functional; procedure, shortened: as §1
Clostridioides difficile = experiment: Minimum inhibitory concentration against Clostridium difficile ATCC 9689; format: functional; procedure, shortened: as §1
Staphylococcus aureus [3] = experiment: Compound is evaluated for cross resistance with DNA gyrase subunit A or B against Staphylococcus aureus 45CR-1 (coumermycin resistant); format: functional
Procedure, shortened: (§2)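 Aerobic MIC by 2-fold dilution on brain–heart infusion agar; values in µg/mL.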

Staphylococcus aureus [4] = experiment: Compound is evaluated for cross resistance with DNA gyrase subunit A or B against Staphylococcus aureus 337-113 (norfloxacin-resistant); format: functional; procedure, shortened: as §2
Staphylococcus aureus [5] = experiment: Compound is evaluated for cross resistance with DNA gyrase subunit A or B against Staphylococcus aureus 45; format: functional; procedure, shortened: as §2
Staphylococcus aureus [6] = experiment: Compound is evaluated for cross resistance with DNA gyrase subunit A or B against Staphylococcus aureus 730A; format: functional; procedure, shortened: as §2
[7] = target: DNA-directed RNA polymerase subunit beta (Escherichia coli K-12) (UniProt P0A8V2); experiment: Percent inhibition at a concentration of 100 ug/mL of RNA polymerase isolated from Escherichia coli K12 (Sigma)
Staphylococcus aureus [8] = experiment: Minimum inhibitory concentration (MIC) against the cell line Staphylococcus aureus 45; format: functional
Procedure, shortened: (§3)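 Aerobic MICs by 2-fold dilution on brain–heart infusion agar, reported in micrograms/milliliter.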

Staphylococcus aureus [9] = experiment: Minimum inhibitory concentration (MIC) against the cell line Staphylococcus aureus CMX 686B; format: functional; procedure, shortened: as §3
Staphylococcus aureus [10] = experiment: Minimum inhibitory concentration (MIC) against the cell line Staphylococcus aureus ATCC 6538P; format: functional; procedure, shortened: as §3
Pseudomonas aeruginosa = experiment: Minimum inhibitory concentration (MIC) against the cell line Pseudomonas aeruginosa A5007; format: functional; procedure, shortened: as §3
Escherichia coli [11] = experiment: Minimum inhibitory concentration (MIC) against the cell line Escherichia coli juhl; format: functional; procedure, shortened: as §3
[12] = test system: Staphylococcus epidermidis; experiment: Minimum inhibitory concentration (MIC) against the strain Staphylococcus epidermidis 3519
Streptococcus pyogenes = experiment: Minimum inhibitory concentration (MIC) against the cell line Streptococcus pyogenes EES61; format: functional; procedure, shortened: as §3
Staphylococcus aureus [13] = experiment: Minimum inhibitory concentration (MIC) against the cell line Staphylococcus aureus A5177; format: functional; procedure, shortened: as §3
Streptococcus equinus = experiment: Minimum inhibitory concentration (MIC) against the cell line Streptococcus bovis A5169; format: functional; procedure, shortened: as §3
Micrococcus luteus = experiment: Minimum inhibitory concentration (MIC) against the cell line Micrococcus luteus ATCC 4698; format: functional; procedure, shortened: as §3
Escherichia coli [14] = experiment: Minimum inhibitory concentration (MIC) against the cell line Escherichia coli H560; format: functional; procedure, shortened: as §3
Bacteroides fragilis [15] = experiment: Compound is evaluated for cross resistance with DNA gyrase subunit A or B against Bacteroides fragilis TirR (tirandamycin resistant); format: functional
Bacteroides fragilis [16] = experiment: Compound is evaluated for cross resistance with DNA gyrase subunit A or B against Bacteroides fragilis ATCC 25285; format: functional

DNA-directed RNA polymerase subunit beta (Escherichia coli K-12), sequence (P0A8V2 whole entry, looked up): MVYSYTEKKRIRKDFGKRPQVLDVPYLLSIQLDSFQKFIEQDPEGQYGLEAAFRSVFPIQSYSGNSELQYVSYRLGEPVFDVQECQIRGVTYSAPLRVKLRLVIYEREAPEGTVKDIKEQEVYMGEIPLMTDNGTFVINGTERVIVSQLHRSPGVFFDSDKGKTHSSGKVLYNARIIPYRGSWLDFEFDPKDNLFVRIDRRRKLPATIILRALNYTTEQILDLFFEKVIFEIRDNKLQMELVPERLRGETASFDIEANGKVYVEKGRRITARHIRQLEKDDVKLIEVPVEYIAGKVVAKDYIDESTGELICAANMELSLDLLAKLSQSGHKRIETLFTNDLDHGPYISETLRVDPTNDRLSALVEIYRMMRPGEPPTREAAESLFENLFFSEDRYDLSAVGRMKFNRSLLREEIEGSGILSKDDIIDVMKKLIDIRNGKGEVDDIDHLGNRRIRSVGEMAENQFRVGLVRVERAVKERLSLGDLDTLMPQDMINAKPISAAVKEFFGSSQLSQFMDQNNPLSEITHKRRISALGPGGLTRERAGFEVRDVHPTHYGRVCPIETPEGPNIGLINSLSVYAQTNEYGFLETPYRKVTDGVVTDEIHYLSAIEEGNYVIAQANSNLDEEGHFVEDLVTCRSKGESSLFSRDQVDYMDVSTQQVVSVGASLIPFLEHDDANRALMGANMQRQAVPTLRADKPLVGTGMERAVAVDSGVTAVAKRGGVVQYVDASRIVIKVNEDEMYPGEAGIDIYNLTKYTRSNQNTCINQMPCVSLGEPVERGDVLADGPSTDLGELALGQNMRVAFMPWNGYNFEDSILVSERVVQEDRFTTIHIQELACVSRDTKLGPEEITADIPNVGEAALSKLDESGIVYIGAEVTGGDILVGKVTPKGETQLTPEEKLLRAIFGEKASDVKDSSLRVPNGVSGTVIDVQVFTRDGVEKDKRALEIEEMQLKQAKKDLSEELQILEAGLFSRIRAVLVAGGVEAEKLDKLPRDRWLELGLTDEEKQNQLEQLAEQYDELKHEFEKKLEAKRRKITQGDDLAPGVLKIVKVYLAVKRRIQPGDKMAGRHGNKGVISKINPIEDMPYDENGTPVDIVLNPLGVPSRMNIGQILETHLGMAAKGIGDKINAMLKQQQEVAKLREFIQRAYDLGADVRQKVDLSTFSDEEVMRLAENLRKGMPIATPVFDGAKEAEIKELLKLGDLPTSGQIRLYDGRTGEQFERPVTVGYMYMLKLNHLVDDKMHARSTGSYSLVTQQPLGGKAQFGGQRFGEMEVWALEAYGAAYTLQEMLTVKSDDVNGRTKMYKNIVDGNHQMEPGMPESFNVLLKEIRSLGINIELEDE

Row | SMILES | MIC (Bacteroides fragilis [1]) | MIC (Clostridium perfringens) | MIC [2] | MIC (Clostridioides difficile) | further results
1 | CC(/C=C/C(O)=C1\C(=O)C2CCCN2C1=O)=C\c1ccc2ccccc2c1 (stereo unspecified) | 31 mg/L (≈ 86.2 µM) | 31 mg/L (≈ 86.2 µM) | 62 mg/L (≈ 172 µM) | 16 mg/L (≈ 44.5 µM) | 
2 | CO[C@@H]1[C@@H](OC(=O)c2ccc(C)[nH]2)[C@@H](O)[C@@H](Oc2ccc3c(O)c(NC(=O)c4c[nH]c(C(=O)Nc5c(O)c6ccc(O[C@H]7OC(C)(C)[C@H](OC)[C@@H](OC(=O)c8ccc(C)[nH]8)[C@H]7O)c(C)c6oc5=O)c4C)c(=O)oc3c2C)OC1(C)C [COUMERMYCIN] |  |  |  |  | MIC (Staphylococcus aureus [3]): 4 mg/L (≈ 3.6 µM); MIC (Staphylococcus aureus [4]): 0.008 mg/L (≈ 0.00721 µM); MIC (Staphylococcus aureus [5]): 0.008 mg/L (≈ 0.00721 µM); MIC (Staphylococcus aureus [6]): 0.008 mg/L (≈ 0.00721 µM)
3 | CC(/C=C/C(O)=C1\C(=O)CNC1=O)=C\c1ccccc1 | 4 mg/L (≈ 14.9 µM) | 8 mg/L (≈ 29.7 µM) | 4 mg/L (≈ 14.9 µM) | 4 mg/L (≈ 14.9 µM) | inhibition [7]: 4.5%
4 | CO[C@H]1/C=C/O[C@@]2(C)Oc3c(C)c(O)c4c(O)c(c(/C=N/N5CCN(C)CC5)c(O)c4c3C2=O)NC(=O)/C(C)=C\C=C\[C@H](C)[C@H](O)[C@@H](C)[C@@H](O)[C@@H](C)[C@H](OC(C)=O)[C@@H]1C |  |  |  |  | inhibition [7]: 57%
5 | CC(/C=C/C(=O)C1=C(O)CN(C)C1=O)=C\C1CCCCC1 | 8 mg/L (≈ 27.6 µM) | 4 mg/L (≈ 13.8 µM) | 8 mg/L (≈ 27.6 µM) | 4 mg/L (≈ 13.8 µM) | 
6 | CC(/C=C/C(O)=C1\C(=O)CNC1=O)=C\c1ccc2ccccc2c1 | ≤ 0.5 mg/L | ≤ 0.5 mg/L | ≤ 0.5 mg/L | ≤ 0.5 mg/L | MIC (Staphylococcus aureus [8]): 0.78 mg/L (≈ 2.44 µM); MIC (Staphylococcus aureus [9]): 0.78 mg/L (≈ 2.44 µM); MIC (Staphylococcus aureus [10]): 0.78 mg/L (≈ 2.44 µM); MIC (Pseudomonas aeruginosa): 100 mg/L (≈ 313 µM); MIC (Escherichia coli [11]): > 100 mg/L; MIC [12]: 3.1 mg/L (≈ 9.71 µM); MIC (Streptococcus pyogenes): 12.5 mg/L (≈ 39.1 µM); MIC (Staphylococcus aureus [13]): 1.56 mg/L (≈ 4.88 µM); MIC (Streptococcus equinus): 12.5 mg/L (≈ 39.1 µM); MIC (Micrococcus luteus): 6.2 mg/L (≈ 19.4 µM); MIC (Escherichia coli [14]): > 100 mg/L; inhibition [7]: 13.1%
7 | CN1CC(O)=C(C(=O)/C=C/C(Cl)=C/c2ccccc2)C1=O | 16 mg/L (≈ 52.7 µM) | 8 mg/L (≈ 26.3 µM) | 16 mg/L (≈ 52.7 µM) | 8 mg/L (≈ 26.3 µM) | 
8 | CCC[C@@H]1C[C@@H](C(=O)N[C@@H]([C@H]2O[C@H](SC)[C@H](O)[C@@H](O)[C@H]2O)[C@H](C)Cl)N(C)C1 [CLINDAMYCIN] | 2 mg/L (≈ 4.71 µM) | < 0.5 mg/L | 8 mg/L (≈ 18.8 µM) | 1 mg/L (≈ 2.35 µM) | 
9 | COCCOCc1ccc2ccccc2c1/C=C(C)/C=C/C(O)=C1\C(=O)CN(C)C1=O | 125 mg/L (≈ 297 µM) | 125 mg/L (≈ 297 µM) | 250 mg/L (≈ 593 µM) | 8 mg/L (≈ 19 µM) | 
10 | CN1CC(O)=C(C(=O)/C=C/C(Br)=C/c2ccccc2)C1=O | 16 mg/L (≈ 46 µM) | 8 mg/L (≈ 23 µM) | 16 mg/L (≈ 46 µM) | 16 mg/L (≈ 46 µM) | 
11 | CC(/C=C/C(O)=C1\C(=O)CNC1=O)=C\c1cccc2ccccc12 | 1 mg/L (≈ 3.13 µM) | 1 mg/L (≈ 3.13 µM) | 1 mg/L (≈ 3.13 µM) | 1 mg/L (≈ 3.13 µM) | MIC (Staphylococcus aureus [8]): 3.1 mg/L (≈ 9.71 µM); MIC (Staphylococcus aureus [9]): 3.1 mg/L (≈ 9.71 µM); MIC (Staphylococcus aureus [10]): 3.1 mg/L (≈ 9.71 µM); MIC (Pseudomonas aeruginosa): 100 mg/L (≈ 313 µM); MIC (Escherichia coli [11]): 100 mg/L (≈ 313 µM); MIC [12]: 6.2 mg/L (≈ 19.4 µM); MIC (Streptococcus pyogenes): 12.5 mg/L (≈ 39.1 µM); MIC (Staphylococcus aureus [13]): 3.1 mg/L (≈ 9.71 µM); MIC (Streptococcus equinus): 6.2 mg/L (≈ 19.4 µM); MIC (Micrococcus luteus): 12.5 mg/L (≈ 39.1 µM); MIC (Escherichia coli [14]): > 100 mg/L
12 | CC(/C=C/C(=O)C1=C(O)CN(C)C1=O)=C\c1ccc(F)c2ccccc12 | 2 mg/L (≈ 5.69 µM) | 62 mg/L (≈ 176 µM) | 2 mg/L (≈ 5.69 µM) | 31 mg/L (≈ 88.2 µM) | 
13 | CC(/C=C/C(=O)C1=C(O)CN(C)C1=O)=C\c1ccc2ccccc2c1 | < 0.5 mg/L | 2 mg/L (≈ 6 µM) | 31 mg/L (≈ 93 µM) | < 0.5 mg/L | MIC (Staphylococcus aureus [8]): 1.56 mg/L (≈ 4.68 µM); MIC (Staphylococcus aureus [9]): 1.56 mg/L (≈ 4.68 µM); MIC (Staphylococcus aureus [3]): 0.25 mg/L (≈ 0.75 µM); MIC (Staphylococcus aureus [10]): 1.56 mg/L (≈ 4.68 µM); MIC (Bacteroides fragilis [15]): 0.5 mg/L (≈ 1.5 µM); MIC (Pseudomonas aeruginosa): 100 mg/L (≈ 300 µM); MIC (Escherichia coli [11]): 200 mg/L (≈ 600 µM); MIC (Staphylococcus aureus [4]): 0.25 mg/L (≈ 0.75 µM); MIC [12]: 1.56 mg/L (≈ 4.68 µM); MIC (Bacteroides fragilis [16]): 0.5 mg/L (≈ 1.5 µM); MIC (Streptococcus pyogenes): 50 mg/L (≈ 150 µM); MIC (Staphylococcus aureus [13]): 1.56 mg/L (≈ 4.68 µM); MIC (Staphylococcus aureus [5]): 0.25 mg/L (≈ 0.75 µM); MIC (Staphylococcus aureus [6]): 0.25 mg/L (≈ 0.75 µM); MIC (Streptococcus equinus): 200 mg/L (≈ 600 µM); MIC (Micrococcus luteus): 1.56 mg/L (≈ 4.68 µM); MIC (Escherichia coli [14]): 200 mg/L (≈ 600 µM); inhibition [7]: 12.3%
14 | CC(/C=C/C(O)=C1\C(=O)CN(C)C1=O)=C\C(C)C1CCCCC1 (stereo unspecified) | 8 mg/L (≈ 25.2 µM) | 2 mg/L (≈ 6.3 µM) | 62 mg/L (≈ 195 µM) | 2 mg/L (≈ 6.3 µM) | 
15 | CC(/C=C/C(=O)C1=C(O)CN(C)C1=O)=C\c1cnc2ccccc2c1 | 2 mg/L (≈ 5.98 µM) | 2 mg/L (≈ 5.98 µM) | 4 mg/L (≈ 12 µM) | 2 mg/L (≈ 5.98 µM) | 
16 | CC(/C=C/C(=O)C1=C(O)CN(C)C1=O)=C\C1CCCCO1 (stereo unspecified) | 125 mg/L (≈ 429 µM) | 125 mg/L (≈ 429 µM) | 125 mg/L (≈ 429 µM) | 125 mg/L (≈ 429 µM) | 
17 | CC(/C=C/C(=O)C1=C(O)CN(C)C1=O)=C\c1cccc2ccccc12 | < 0.5 mg/L | < 0.5 mg/L | 2 mg/L (≈ 6 µM) | < 0.5 mg/L | MIC (Staphylococcus aureus [8]): 3.1 mg/L (≈ 9.3 µM); MIC (Staphylococcus aureus [9]): 3.1 mg/L (≈ 9.3 µM); MIC (Staphylococcus aureus [10]): 3.1 mg/L (≈ 9.3 µM); MIC (Pseudomonas aeruginosa): > 100 mg/L; MIC (Escherichia coli [11]): > 100 mg/L; MIC [12]: 3.1 mg/L (≈ 9.3 µM); MIC (Streptococcus pyogenes): 12.5 mg/L (≈ 37.5 µM); MIC (Staphylococcus aureus [13]): 3.1 mg/L (≈ 9.3 µM); MIC (Streptococcus equinus): 50 mg/L (≈ 150 µM); MIC (Micrococcus luteus): 6.2 mg/L (≈ 18.6 µM); MIC (Escherichia coli [14]): > 100 mg/L
18 | CC(/C=C/C(O)=C1\C(=O)CN(C)C1=O)=C\C(C)C | 31 mg/L (≈ 124 µM) | 31 mg/L (≈ 124 µM) | 62 mg/L (≈ 249 µM) | 31 mg/L (≈ 124 µM) | 
19 | CN1CC(O)=C(C(=O)/C=C/C=C/c2ccccc2)C1=O | 62 mg/L (≈ 230 µM) | 125 mg/L (≈ 464 µM) | 62 mg/L (≈ 230 µM) | 16 mg/L (≈ 59.4 µM) | 
